Most compounds without a hit are left out; they make up all but 0.77% or so of the library.
mIAP block = blocks mouse intestinal alkaline phosphatase; purified mouse IAP, CDP-Star luminescence, 30 min; inhibition, % at 10 µM; 0.2% of 330,000 active;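 active = inhibition of at least 40% at 10 µM in the primary screen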
mIAP act = increases mouse intestinal alkaline phosphatase activity. muIAP, CDP-Star luminescence, 30 min; hits give high values; 1 = vehicle-only enzyme signal, 0 = enzyme-free wells. AID 2805. activation factor at 10 µM. 0.24% of 330,000 active;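 active = activation factor of at least 2 at 20 µM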
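Assay system: mouse IAP enzyme; reagent: chemiluminescent substrate CDP-Star; dosing: test compounds delivered from DMSO solution; schedule: 30 min at room temperature; measured by: luminescence from enzymatic CDP-Star hydrolysis; controls: DMSO-only wells and no-enzyme negative control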
bIAP activator = increases bovine intestinal alkaline phosphatase activity. purified bovine IAP, CDP-star luminescence, 30 min; hits give high values; fold of DMSO-control signal, blank-subtracted. 0.17% of 200,000 active. AID 1016. activation factor at 20 µM;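 active = activation factor of 2 or more at 20 µM, a signal rise over negative controls twice the positive control's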
hIAP act = human IAP activation | P09923 | purified human IAP, CDP-Star luminescence, 30 min; hits give high values; 1 = vehicle-only enzyme, 0 = enzyme-free background | activation factor at 10 µM | 0.16% of 330,000 active | AID 2524;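 active = activation factor of the enzyme at least 2-fold when tested at 20 µM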
Target sequence (P09923 whole entry, looked up): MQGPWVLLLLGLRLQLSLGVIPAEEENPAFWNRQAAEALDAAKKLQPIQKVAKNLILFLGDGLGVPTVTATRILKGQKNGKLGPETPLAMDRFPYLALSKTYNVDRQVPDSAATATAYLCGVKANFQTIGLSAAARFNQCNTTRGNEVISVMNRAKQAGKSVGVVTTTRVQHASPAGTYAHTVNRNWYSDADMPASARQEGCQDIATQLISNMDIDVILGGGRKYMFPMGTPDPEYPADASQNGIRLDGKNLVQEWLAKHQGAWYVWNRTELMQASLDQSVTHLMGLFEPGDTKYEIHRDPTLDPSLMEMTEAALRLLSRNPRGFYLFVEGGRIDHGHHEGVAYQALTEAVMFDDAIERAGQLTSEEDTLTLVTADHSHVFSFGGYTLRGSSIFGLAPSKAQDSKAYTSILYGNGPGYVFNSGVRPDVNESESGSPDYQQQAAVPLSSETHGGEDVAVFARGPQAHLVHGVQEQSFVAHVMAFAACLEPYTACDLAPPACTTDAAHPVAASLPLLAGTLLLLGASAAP
bIAP inhibitor = blocks bovine intestinal alkaline phosphatase activity | purified bovine IAP, CDP-star luminescence, 30 min | inhibition, % at 20 µM | 190,000 tested, under 10 active | AID 1019;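 active = over 50% inhibition of intestinal alkaline phosphatase at 20 µM in the single-dose screen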
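test system = bovine IAP enzyme | medium = DEA buffer 100 mM, pH 9.8, with MgCl2 1.0 mM, ZnCl2 0.02 mM | detection = luminescence | dosing = single compound dose of 20 µM, 2% DMSO final | incubation = 30 min reaction at room temperature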
hIAP block = human IAP inhibition. P09923. purified IAP, CDP-Star luminescence, 30 min. inhibition, % at 10 µM. 0.12% of 330,000 active. AID 2544;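 active = inhibition reaching a set limit with compound at 10 µM in the primary screen, cut at about 35% in these data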
hIAP act confirm = human IAP activation confirmation | shares compounds with hIAP act | purified IAP, CDP-Star luminescence, 30 min; hits give low values | activation (%Activity, negative = activation), % at 8.3 µM | AID 434926 | 10% of 880 active;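 active = at least twofold enzyme activation in any of six single-dose repeats, which the averaged readout prints as negative percent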
Of the large screens only hits and unclear results are named; the others gave an inactive call (follow-up assays come after a bar, where shown).

CC1CN(c2nc3ccccc3nc2NS(=O)(=O)c2ccccc2)CC(C)O1 (configuration not stated)	none (no result: bIAP activator, bIAP inhibitor)
CC(Oc1ccc(F)cc1F)C(=O)NNC(=S)NCC1CCCO1 (configuration not stated)	hIAP act 2.2 (no result: bIAP activator, bIAP inhibitor) | hIAP act confirm inactive
COC(=O)c1ccccc1NC(=O)CSc1nncn1-c1ccccn1	none (no result: bIAP activator, bIAP inhibitor)
CCCNC(=O)C1CCC(CNS(=O)(=O)c2ccc3c(c2)N(C(C)=O)CCO3)CC1 (configuration not stated)	none (no result: bIAP activator, bIAP inhibitor)
Cc1ccc(S(=O)(=O)NCC(=O)N/N=C/c2ccccc2O)cc1	hIAP act 2.2 | hIAP act confirm inactive
COc1cccc(NC(=O)C2CCN(S(=O)(=O)c3ccc4c(c3)CC(C)N4C(C)=O)CC2)c1 (configuration not stated)	none (no result: bIAP activator, bIAP inhibitor)
O=C(NC1CCC(O)CC1)c1ccc(NS(=O)(=O)c2cccc([N+](=O)[O-])c2)cc1 (configuration not stated)	none (no result: bIAP activator, bIAP inhibitor)
Nc1c(Cl)ncnc1NCCc1ccc(O)cc1	none (no result: bIAP activator, bIAP inhibitor)
O=C(N/N=C/c1ccccn1)c1cc(-c2ccc3ccccc3c2)n[nH]1	hIAP act 2.2 | hIAP act confirm inactive
COc1cccc2c1cc1c(=O)n(CC(=O)NCCCN3CCN(C)CC3)nc(C)n12	hIAP block 43 (no result: bIAP activator, bIAP inhibitor) | hIAP act confirm inactive
O=C(C1CCN(S(=O)(=O)c2ccccc2)CC1)N1CCOCC1	hIAP block 40 | hIAP act confirm inactive
CC(C)COc1cccc(-c2cc(C(=O)N/N=C/c3ccncc3)c3ccccc3n2)c1	none (no result: bIAP activator, bIAP inhibitor)
CC(N=Cc1cc([N+](=O)[O-])ccc1O)c1ccccc1 (configuration not stated)	none
O=C(Cc1coc2ccc3ccccc3c12)Nc1nccs1	none
COc1ccc(-n2cc(CNCCc3nc(C)cc(C)n3)c(-c3ccccc3Cl)n2)cc1	none
O=c1c(O[C@@H]2O[C@H](CO)C(O)C2O)c(-c2ccc(O)c(O)c2)oc2cc(O)cc(O)c12 (some centres not stated)	hIAP block 59 (no result: bIAP activator, bIAP inhibitor) | hIAP act confirm inactive
Cc1ccc(N2CC(C(=O)NCCC3=CCCCC3)CC2=O)cc1 (configuration not stated)	none (no result: bIAP activator, bIAP inhibitor)
CSCc1c(C(=O)NCCc2ccccn2)oc2ccccc12	none (no result: bIAP activator, bIAP inhibitor)
S=c1[nH]nc(-c2cc(-c3ccccc3)n[nH]2)n1/N=C/c1ccc(Cl)cc1	hIAP act 2 (no result: bIAP activator, bIAP inhibitor) | hIAP act confirm inactive
COc1ccc(CN(CCNC(=O)CCCCC(=O)NCCN(Cc2ccc(OC)cc2)C(C)C)C(C)C)cc1	hIAP block 41 (no result: bIAP activator, bIAP inhibitor) | hIAP act confirm inactive
Cc1ccc(/C=N/NC(=O)c2cc(-c3ccc(C)o3)[nH]n2)cc1	hIAP act 2.1 (no result: bIAP activator, bIAP inhibitor) | hIAP act confirm inactive
CCc1ccc(OCC(=O)Nc2ncn[nH]2)cc1	hIAP act 2.1 | hIAP act confirm inactive
CCCOc1cc(N(CC)CC)ccc1/C=C(/C#N)c1nc2ccc(C)cc2[nH]1	hIAP block 37 | hIAP act confirm inactive
CCS(=O)(=O)Nc1cc2c3c(c1)CCC(=O)N3CCC2	hIAP block 37 (no result: bIAP activator, bIAP inhibitor) | hIAP act confirm inactive
O=C1/C(=C/c2ccc(O)cc2)SC(=S)N1CC1CCCO1 (configuration not stated)	hIAP block 38 (no result: bIAP activator, bIAP inhibitor) | hIAP act confirm inactive
COc1cc(/C=C2/CCC/C(=C\c3cc(O)c(OC)c(Cl)c3)C2=O)cc(Cl)c1O	hIAP block 40 (no result: bIAP inhibitor) | hIAP act confirm inactive
CCCCCC(=O)Cc1cc(O)cc2c1C(=O)Oc1cc(O)c(C(=O)O)c(CCCCC)c1O2	hIAP block 40 (no result: bIAP activator, bIAP inhibitor) | hIAP act confirm inactive
CCn1cnc2sc(C(=O)O)c(C)c2c1=O	hIAP act 3.9 | hIAP act confirm inactive
O=C(Nc1cc(Cl)ccc1O)C1CC(c2ccccc2Cl)=NO1 (configuration not stated)	none (no result: bIAP activator, bIAP inhibitor)
Cc1noc(C)c1C(=O)Nc1ccc(S(=O)(=O)N2CCCCC2)cc1	none (no result: bIAP activator, bIAP inhibitor)
Fc1cccc(NC(=S)NCc2ccccc2Cl)c1	mIAP act 3 (no result: bIAP activator, bIAP inhibitor)
O=C(N/C(=C\c1ccc(Cl)cc1)C(=O)N1CCOCC1)c1ccc([N+](=O)[O-])cc1	none
O=c1c(OC2OC(CO)C(O)C(O)C2O)c(-c2ccc(O)c(O)c2)oc2cc(O)cc(O)c12 (configuration not stated)	hIAP block 56 | hIAP act confirm inactive
Cn1cc(CNCc2cnc3ccccn23)c(-c2ccc(Oc3ccccc3)cc2)n1	hIAP act 2.7 | hIAP act confirm inactive
O=C(NNC(=O)c1ncc(Cl)c(Cl)c1Cl)c1ccc(F)cc1	hIAP act 2.2 (no result: bIAP activator, bIAP inhibitor) | hIAP act confirm inactive
COc1ccc(OC)c(S(=O)(=O)n2nnc3ccccc32)c1	hIAP block 37 | hIAP act confirm inactive
O=C(O)c1ccccc1C(=O)Nc1cc(-c2ccccc2)[nH]n1	hIAP block 39 (no result: bIAP activator, bIAP inhibitor) | hIAP act confirm inactive
O=C(N/N=C/c1ccco1)c1cc(-c2ccc3ccccc3c2)n[nH]1	hIAP act 2.1 | hIAP act confirm inactive
O=C(Cc1coc2ccc3ccccc3c12)NCc1ccccc1	hIAP act 2 | hIAP act confirm inactive
COc1cccc(N2CC(O)=C(c3nc4ccccc4c(=O)[nH]3)C2=N)c1	hIAP act 2.1 | hIAP act confirm inactive
O=C(CSc1nnc(COc2ccc(Cl)cc2)o1)N1CCOCC1	none
O=C1/C(=C\c2ccc(O)cc2)SC(=S)N1Cc1ccccc1	hIAP block 37 (no result: bIAP activator, bIAP inhibitor) | hIAP act confirm inactive
CC(C)=CCC/C(C)=C/CNC(=O)C[C@H]1C[C@H](C(=O)N2CCCCC2)[C@@]2(C)c3[nH]c4ccc(Cl)cc4c3CCN2C1=O	none (no result: bIAP activator, hIAP act, bIAP inhibitor, hIAP block)
COc1ccc(/C=N/NC(=O)NC23CC4CC(CC(C4)C2)C3)c(OC)c1	none (no result: bIAP activator, bIAP inhibitor)
Cc1occc1C(=O)NNC(=S)Nc1cccc([N+](=O)[O-])c1	hIAP act 2.1 | hIAP act confirm inactive
CCCCn1c(N)c(N(CCOC)C(=O)C2CCN(S(=O)(=O)c3ccc(Cl)cc3)CC2)c(=O)[nH]c1=O	none (no result: bIAP activator, bIAP inhibitor)
C[C@@H]1O[C@@H](Oc2c(-c3ccc(O)c(O)c3)oc3cc(O)cc(O)c3c2=O)[C@H](O)[C@H](O)[C@H]1O	hIAP block 36 (no result: bIAP activator, bIAP inhibitor) | hIAP act confirm inactive
COc1ccc(-c2nc(NC(=O)c3n[nH]c(=O)c4ccccc34)sc2C)cc1	hIAP act 2.1 | hIAP act confirm inactive
O=C(Nc1cccc(Cl)c1)N1CCCCCC1	hIAP block 38 (no result: bIAP activator, bIAP inhibitor) | hIAP act confirm inactive
Cc1c(CCOC(=O)CC23CC4CC(CC(C)(C4)C2)C3)sc[n+]1CC(=O)c1ccccc1	none
COC(=O)C1CCN(C(=O)CC(NC(=O)C(F)(F)F)c2cccs2)CC1 (configuration not stated)	none (no result: bIAP activator, bIAP inhibitor)
COc1cc(OC)c(OC)cc1CNC(=O)c1ccc(COc2ccccc2)cc1	none (no result: bIAP activator, bIAP inhibitor)
Cc1ccc(NC(=O)CNC(C)c2ccccc2)cc1 (configuration not stated)	none (no result: bIAP activator, bIAP inhibitor)
CC(NC(=S)NC1CCCCC1)c1ccccc1 (configuration not stated)	none (no result: bIAP activator, bIAP inhibitor)
Cc1cc(C)cc(N2CC(O)=C(c3nc4ccccc4c(=O)[nH]3)C2=N)c1	none

Compound activity: PubChem BioAssay, Sanford-Burnham Center for Chemical Genomics
